According to ChEMBL document CHEMBL1212830, “The structure-activity relationship of the 3-oxy site in the anticonvulsant (R)-N-benzyl 2-acetamido-3-methoxypropionamide” (J Med Chem, 2010):

Legend:
Mus musculus [1] = test: Anticonvulsant activity in ip dosed albino Carworth Farms number 1 mouse assessed as protection against maximal electroshock-induced seizure; format: functional; details: albino Carworth Farms number 1, ip
In short: (§1)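 Maximal electroshock (MES) seizure test within the NINDS Anticonvulsant Screening Program. Protection is scored as block of induced hind limb extension. Mice are dosed ip and rats po.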

Mus musculus [2] = test: Anticonvulsant activity in ip dosed 6 Hz psychomotor seizure model of albino Carworth Farms number 1 mouse assessed as protection against seizure; format: functional; details: albino Carworth Farms number 1, ip
In short: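 Psychomotor 6 Hz seizure test at 32 mA in mice, compound given intraperitoneally, run within the NINDS Anticonvulsant Screening Program. Median effective dose (ED50) in mg/kg from quantitative screening.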

Rattus norvegicus [3] = test: Anticonvulsant activity in po dosed albino Sprague-Dawley rat assessed as protection against maximal electroshock-induced seizure; format: functional; details: albino Spague-Dawley; in short: as §1
[4] = Neurotoxicity in po dosed albino Sprague-Dawley rat by rotarod test; format: toxicity, organism-based, albino Spague-Dawley; details: in vivo
In short: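 Rotorod test for behavioural neurotoxicity (mice ip, rats po). Median dose causing neurological impairment in 50% of animals (TD50, mg/kg) is determined only for compounds active in the MES test. The highest rat dose tested was 500 mg/kg.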

Rattus norvegicus [5] = test: Protective index, ratio of neurotoxicity TD50 to anticonvulsant ED50 for po dosed albino Spague-Dawley rat; format: functional
In short: (§2)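 Protective index is calculated as rotorod TD50 divided by MES ED50, both in mg/kg and from the same species and route (mice ip, rats po).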

Rattus norvegicus [6] = test: Anticonvulsant activity in ip dosed albino Sprague-Dawley rat assessed as protection against maximal electroshock-induced seizure; format: functional; details: albino Spague-Dawley
In short: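 Run under the NINDS Anticonvulsant Screening Program. Rats received compound intraperitoneally as a stated exception to the usual oral rat route. Protection meant blocking hind-limb extension in the maximal electroshock test. ED50 was derived from quantitative dose-response screening of compounds with significant activity.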

[7] = Neurotoxicity in ip dosed albino Sprague-Dawley rat by rotarod test; format: toxicity, organism-based, albino Spague-Dawley; details: in vivo
[8] = Neurotoxicity in ip dosed albino Carworth Farms number 1 mouse by rotarod test; format: toxicity, organism-based; details: in vivo
Mus musculus [9] = test: Protective index, ratio of neurotoxicity TD50 to anticonvulsant ED50 for ip dosed albino Carworth Farms number 1 mouse; format: functional; in short: as §2
Rattus norvegicus [10] = test: Neurotoxicity in albino Sprague-Dawley rat assessed as induction of ataxia at up to 3000 mg/kg, po by rotarod test; format: toxicity, organism-based, albino Spague-Dawley; design: dose 3000 mg/kg, route oral; details: in vivo
In short: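 Rats were dosed orally. Median neurotoxic dose (TD50) was taken from behavioural neurological impairment, judged with the rotarod test. It was determined only for compounds with significant activity in the maximal electroshock test. Testing was done under the NINDS Anticonvulsant Screening Program procedures.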

Compound	ED50 (Mus musculus [1])	ED50 (Mus musculus [2])	ED50 (Rattus norvegicus [3])	TD50 [4]	Ratio TD50/ED50 (Rattus norvegicus [5])	ED50 (Rattus norvegicus [6])	TD50 [7]	TD50 [8]	Ratio TD50/ED50 (Mus musculus [9])	Activity (Rattus norvegicus [10])
C#CCOC[C@@H](NC(C)=O)C(=O)NCc1ccccc1	16 mg/kg	29 mg/kg	7.9 mg/kg	> 500 mg/kg	>63					
CC(=O)N[C@H](COCCN=[N+]=[N-])C(=O)NCc1ccccc1	100 mg/kg	44 mg/kg	> 40 mg/kg		>13	5.7 mg/kg	78 mg/kg			
CC(=O)N[C@H](COCCN=C=S)C(=O)NCc1ccccc1	> 300 mg/kg		< 30 mg/kg	> 30 mg/kg				100 mg/kg		
[2H]C([2H])([2H])OC[C@@H](NC(C)=O)C(=O)NCc1ccccc1			5.2 mg/kg	200 mg/kg						
CC(=O)N[C@H](COC1CCCCC1)C(=O)NCc1ccccc1	100 mg/kg		30 mg/kg	> 30 mg/kg				300 mg/kg		
CC#CCOC[C@@H](NC(C)=O)C(=O)NCc1ccccc1	30 mg/kg		6.4 mg/kg	> 500 mg/kg				30 mg/kg		
CC(=O)N[C@H](COCC1CCCCC1)C(=O)NCc1ccccc1	100 mg/kg							300 mg/kg		
CC(=O)N[C@H](COCc1ccccc1)C(=O)NCc1ccccc1	64 mg/kg		> 30 mg/kg	> 30 mg/kg				200 mg/kg	3.2	
C=CCCOC[C@@H](NC(C)=O)C(=O)NCc1ccccc1	30 mg/kg		17 mg/kg	> 500 mg/kg	>29			100 mg/kg		
CC(=O)N[C@H](COCCC1CC1)C(=O)NCc1ccccc1	46 mg/kg		> 30 mg/kg	> 30 mg/kg				85 mg/kg	1.9	
C#CCCOC[C@@H](NC(C)=O)C(=O)NCc1ccccc1	30 mg/kg		11 mg/kg	250 mg/kg	>23			30 mg/kg		
CC(=O)N[C@H](COCCc1ccccc1)C(=O)NCc1ccccc1	100 mg/kg		> 30 mg/kg	> 30 mg/kg				100 mg/kg		
CC(=O)N[C@H](COCCC1(C)N=N1)C(=O)NCc1ccccc1	30 mg/kg		44 mg/kg	> 500 mg/kg	>11			100 mg/kg		
CC(=O)N[C@H](COCCC=O)C(=O)NCc1ccccc1	> 300 mg/kg		> 100 mg/kg					> 300 mg/kg		
CC(=O)NCCOC[C@@H](NC(C)=O)C(=O)NCc1ccccc1	> 300 mg/kg		> 30 mg/kg	> 30 mg/kg				> 300 mg/kg		
COCc1cn(CCOC[C@@H](NC(C)=O)C(=O)NCc2ccccc2)nn1	> 300 mg/kg	> 100 mg/kg						> 300 mg/kg		
COCCOC[C@@H](NC(C)=O)C(=O)NCc1ccccc1	30 mg/kg							300 mg/kg		
CC(=O)N[C@H](COC(C)C)C(=O)NCc1ccccc1	23 mg/kg	23 mg/kg	8.6 mg/kg	> 500 mg/kg	>58				3.3	
CCOC[C@@H](NC(C)=O)C(=O)NCc1ccccc1	7.9 mg/kg		5.6 mg/kg	> 500 mg/kg	>89				5.6	
COCCOCCOC[C@@H](NC(C)=O)C(=O)NCc1ccccc1	> 300 mg/kg	> 100 mg/kg	> 30 mg/kg	> 50 mg/kg				> 300 mg/kg		
CC(=O)N[C@H](COC(C)(C)C)C(=O)NCc1ccccc1	30 mg/kg							300 mg/kg		
CC(=O)N[C@H](COc1ccccc1)C(=O)NCc1ccccc1	100 mg/kg							> 600 mg/kg		
CC(=O)N[C@H](COCCC1CO1)C(=O)NCc1ccccc1 (mixture of isomers)	> 300 mg/kg							> 300 mg/kg		
C=CCOCC(NC(C)=O)C(=O)NCc1ccccc1 (racemic)	30 mg/kg							30 mg/kg		
COC[C@@H](NC(C)=O)C(=O)NCc1ccccc1 [LACOSAMIDE]				> 500 mg/kg						
CCC1(c2ccccc2)C(=O)NC(=O)NC1=O [PHENOBARBITAL]	22 mg/kg		9.1 mg/kg							
O=C1NC(=O)C(c2ccccc2)(c2ccccc2)N1 [PHENYTOIN]			30 mg/kg							Non-toxic
CCCC(CCC)C(=O)O [VALPROIC ACID]	270 mg/kg									
